Experimental data: ChEMBL document CHEMBL1151304, “Preparation and cytotoxic effect of ceanothic acid derivatives” (J Nat Prod, 1998)
In brackets after ≈: the same amount, converted by molar mass.

How the values were obtained:
HeLa [1] = test: Cytotoxicity against human HeLa cells assessed as cell survival after 48 hrs by MTT assay relative to control; type: functional; set-up: concentration or dose not given beside the values
Procedure, shortened: (§1)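 FS-5 foreskin fibroblasts and HeLa cervical carcinoma cells were grown in DMEM with 10% heat-inactivated FCS, antibiotics and glutamine at 37 °C under 5% CO₂. They were seeded at 2 × 10⁴ cells/well and held 24 h, then exposed for 48 h to compound in medium with 2% FCS. MTT (5 mg/mL stock in PBS) went on for 4 h, then SDS/DMF lysis overnight, and A570 was read.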

OVCAR-3 [2] = test: Cytotoxicity against human OVCAR-3 cells assessed as cell survival after 48 hrs by MTT assay relative to control; type: functional; set-up: concentration or dose not given beside the values
Procedure, shortened: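 OVCAR-3 (human ovarian adenocarcinoma) cells were kept in RPMI 1640 with 10% heat-inactivated FCS, streptomycin, penicillin and 2 mM glutamine at 37 °C under 5% CO₂. They were seeded at 2 × 10⁴ cells/well and grown 24 h. The medium was then swapped for one holding compound and 2% FCS for 48 h. MTT (5 mg/mL stock in PBS) went on for 4 h in serum-free medium, then SDS/DMF lysis overnight, and absorbance was read at 570 nm.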

[3] = Cytotoxicity against human FS5 cells assessed as cell survival after 48 hrs by MTT assay relative to control; type: cell-based; set-up: concentration or dose not given beside the values; details: read-out: Survival; procedure, shortened: as §1
OVCAR-3 [4] = test: Cytotoxicity against human OVCAR-3 cells after 48 hrs by MTT assay; type: functional, cell-based; details: OVCAR-3, 48 h
Procedure, shortened: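 OVCAR-3 ovarian adenocarcinoma cells kept in RPMI 1640 with 10% heat-inactivated FCS, 100 µg/mL streptomycin, 100 IU/mL penicillin, 2 mM glutamine at 37 °C, 5% CO2. Plated at 2 × 10⁴ cells/well and cultured 24 h, then treated 48 h in 2% FCS medium. After washing, MTT incubation 4 h, overnight lysis in 20% SDS/50% DMF, absorbance at 570 nm.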

HeLa [5] = test: Cytotoxicity against human HeLa cells after 48 hrs by MTT assay; type: functional, cell-based
Procedure, shortened: (§2)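 FS-5 foreskin fibroblasts and HeLa cervical carcinoma cells grown in DMEM with 10% heat-inactivated FCS, penicillin, streptomycin, glutamine (37 °C, 5% CO2). Seeded at 2 × 10⁴ cells/well and left 24 h, then exposed 48 h to compounds in medium with 2% FCS. Washed, MTT added for 4 h at 37 °C, lysed overnight in SDS/DMF, A570 read.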

[6] = Cytotoxicity against human FS5 cells after 48 hrs by MTT assay; type: cell-based; details: FS5, 48 h; procedure, shortened: as §2
OVCAR-3 [7] = test: Cytotoxicity against human OVCAR-3 cells assessed as cell survival at 10 ug/ml after 48 hrs by MTT assay relative to control; type: functional; details: OVCAR-3, 48 h, read-out: Survival
HeLa [8] = test: Cytotoxicity against human HeLa cells assessed as cell survival at 10 ug/ml after 48 hrs by MTT assay relative to control; type: functional; details: read-out: Survival
[9] = Cytotoxicity against human FS5 cells assessed as cell survival at 10 ug/ml after 48 hrs by MTT assay relative to control; type: cell-based; details: read-out: Survival

## C=C(C)[C@@H]1CC[C@]2(C(=O)O)CC[C@]3(C)[C@H](CC[C@@H]4[C@@]5(C)[C@@H](CO)[C@H](O)C(C)(C)[C@@H]5CC[C@]43C)[C@@H]12
HeLa [1]
  Survival: 22%
OVCAR-3 [2]
  Survival: 25%
[3]
  viability at 48 h: 43%

## C=C(C)[C@@H]1CC[C@]2(C(=O)O)CC[C@]3(C)[C@H](CC[C@@H]4[C@@]5(C)CC(=O)C(C)(C)[C@@H]5CC[C@]43C)[C@@H]12
HeLa [1]
  Survival: 4%
OVCAR-3 [4]
  IC50: 2.8 µg/mL (≈ 6.35 µM)
OVCAR-3 [2]
  Survival: 0%
HeLa [5]
  IC50: 6.6 µg/mL (≈ 15 µM)
[3]
  viability at 48 h: 16%
[6]
  IC50: 11.3 µg/mL (≈ 25.6 µM)

## C=C(C)[C@@H]1CC[C@]2(C(=O)O)CC[C@]3(C)[C@H](CC[C@@H]4[C@@]5(C)C(C(=O)O)=CC(C)(C)[C@@H]5CC[C@]43C)[C@@H]12
HeLa [1]
  Survival: 50%
OVCAR-3 [2]
  Survival: 51%
[3]
  viability at 48 h: 87%

## COc1cccc2c1C(=O)c1c(O)c3c(c(O)c1C2=O)C[C@@](O)(C(=O)CO)C[C@@H]3O[C@H]1C[C@H](N)[C@H](O)[C@H](C)O1 [DOXORUBICIN]
OVCAR-3 [7]
  viability at 10 µg/mL: 21%
HeLa [8]
  viability at 10 µg/mL: 19%
[9]
  viability at 48 h, 10 ug/ml: 56%

## C=C(C)[C@@H]1CC[C@]2(C(=O)O)CC[C@]3(C)[C@H](CC[C@@H]4[C@@]5(C)C[C@H](O)C(C)(C)[C@@H]5CC[C@]43C)[C@@H]12
HeLa [1]
  Survival: 18%
OVCAR-3 [4]
  IC50: 4.7 µg/mL (≈ 10.6 µM)
OVCAR-3 [2]
  Survival: 0%
HeLa [5]
  IC50: 9.1 µg/mL (≈ 20.6 µM)
[3]
  viability at 48 h: 67%
[6]
  IC50: 29.6 µg/mL (≈ 66.9 µM)

## C=C(C)[C@@H]1CC[C@]2(C(=O)O)CC[C@]3(C)[C@H](CC[C@@H]4[C@@]5(C)CC[C@H](O)C(C)(C)[C@@H]5CC[C@]43C)[C@@H]12 [BETULINIC ACID]
HeLa [1]
  Survival: 25%
OVCAR-3 [4]
  IC50: 0.9 µg/mL (≈ 1.97 µM)
OVCAR-3 [2]
  Survival: 0%
HeLa [5]
  IC50: 0.8 µg/mL (≈ 1.75 µM)
[3]
  viability at 48 h: 39%
[6]
  IC50: 20.7 µg/mL (≈ 45.3 µM)

## C=C(C)[C@@H]1CC[C@]2(C(=O)O)CC[C@]3(C)[C@H](CC[C@@H]4[C@@]5(C)[C@@H](C(=O)O)[C@H](O)C(C)(C)[C@@H]5CC[C@]43C)[C@@H]12 [CEANOTHIC ACID]
HeLa [1]
  Survival: 65%
OVCAR-3 [2]
  Survival: 68%
[3]
  viability at 48 h: 81%

## C=C(C)[C@@H]1CC[C@]2(C(=O)O)CC[C@]3(C)[C@H](CC[C@@H]4[C@@]5(C)CCC(C)(C)[C@@H]5CC[C@]43C)[C@@H]12
HeLa [1]
  Survival: 48%
OVCAR-3 [2]
  Survival: 55%
[3]
  viability at 48 h: 85%

## C=C(C)[C@@H]1CC[C@]2(C(=O)O)CC[C@]3(C)[C@H](CC[C@@H]4[C@@]5(C)C=CC(C)(C)[C@@H]5CC[C@]43C)[C@@H]12
HeLa [1]
  Survival: 17%
OVCAR-3 [4]
  IC50: 3.5 µg/mL (≈ 8.24 µM)
OVCAR-3 [2]
  Survival: 0%
HeLa [5]
  IC50: 7.1 µg/mL (≈ 16.7 µM)
[3]
  viability at 48 h: 33%
[6]
  IC50: 22.7 µg/mL (≈ 53.5 µM)
